Results: ChEMBL document CHEMBL1932987, “Straightforward palladium-mediated synthesis and biological evaluation of benzo[j]phenanthridine-7,12-diones as anti-tuberculosis agents” (Eur J Med Chem, 2012)
Converted amounts (≈) assume the structure as drawn.

Test system: Mycobacterium tuberculosis
Assay: Antimycobacterial activity against multi-drug resistant Mycobacterium tuberculosis LAM-1 after 1 to 6 days by BACTEC 460-TB assay
Type: functional
Summary of the method: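 Drug-resistant clinical LAM-1 isolate of M.tb. (resistant to isoniazid, rifampicin, rifabutin, prothionamid) tested in the BACTEC 460-TB radiometric system. Growth index read over time and compared with an untreated control and with a 100-fold diluted inoculum to derive MIC99. Isoniazid run in parallel to confirm resistance.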

## Cc1ccc2c3c(cnc2c1)C(=O)c1ccccc1C3=O
  MIC99: 0.71 µM (≈ 0.194 µg/mL)
